In ChEMBL document CHEMBL1123877, “Metabolic synthesis of arylacetic acid antiinflammatory drugs from arylhexenoic acids. 2. Indomethacin” (1987):

Columns and labels:
Rattus norvegicus [1] = experiment: Vocalization threshold value was measured in rat yeast induced hyperalgesia assay at a dose of 10 mg/kg for 1 hr.; format: functional
Method in brief: (§1)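 Female Sprague-Dawley rats, 50-60 g, groups of 10, fasted overnight. Brewer's yeast (5% in 0.1 mL) injected subplantar, then oral dosing in 1% methylcellulose. An air-driven piston (2 mm) presses the plantar surface of the normal and yeast-injected paws. The pressure that causes vocalization is read on a manometer in mmHg, tested 3 h after yeast. Normal vs inflamed paw compared by paired t test. Mean ± SEM.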

Mus musculus [2] = experiment: Inhibition of phenylbenzoquinone writhing in mice was tested at the dose of 30 mg/kg for 4 hr; format: functional
Method in brief: (§2)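 Male CD-1 mice, 18-22 g, groups of 10, fasted overnight. Oral dose in 1% methylcellulose (0.1 mL/10 g) at set times before phenylbenzoquinone, 2.0 mg/kg ip. Writhes counted 5-15 min after PBQ. % inhibition = 100 − (drug mean/vehicle mean × 100).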

Rattus norvegicus [3] = experiment: Plasma drug level was measured in rat yeast induced hyperalgesia assay in presence of indomethacin at a dose of 30 mg/kg for 1 hr.; format: functional
Method in brief: (§3)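 Rats are bled after the yeast hyperalgesia test. 50 μL plasma is mixed with an equal volume of 0.1 N HCl and injected directly on a C-18 reverse-phase HPLC column. Eluent is methanol/0.01 M phosphate pH 4 (65:35), 1.5 mL/min, with UV detection at 254 nm. Parent compound and indomethacin are quantified against standard calibration. Mean ± SEM, n=10.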

Rattus norvegicus [4] = experiment: Plasma drug level was measured in rat yeast induced hyperalgesia assay in presence of indomethacin at a dose of 30 mg/kg for 8 hr.; format: functional; method in brief: as §3
Mus musculus [5] = experiment: Inhibition of phenylbenzoquinone writhing in mice was tested at the dose of 30 mg/kg for 6 hr; format: functional; method in brief: as §2
Rattus norvegicus [6] = experiment: (§4) Vocalization threshold value was measured in rat yeast induced hyperalgesia assay at a dose of 30 mg/kg for 8 hr.; format: functional
Rattus norvegicus [7] = experiment: Plasma drug level was measured in rat yeast induced hyperalgesia assay in presence of indomethacin at a dose of 30 mg/kg for 4 hr.; format: functional; method in brief: as §3
Rattus norvegicus [8] = experiment: Plasma drug level was measured in rat yeast induced hyperalgesia assay in presence of drug 6 or 7 at a dose of 30 mg/kg for 8 hr.; format: functional; method in brief: as §3
Rattus norvegicus [9] = experiment: Vocalization threshold value was measured in rat yeast induced hyperalgesia assay at a dose of 30 mg/kg for 4 hr.; format: functional; method in brief: as §1
Rattus norvegicus [10] = experiment: Analgesic activity was measured in rat yeast induced hyperalgesia assay at a dose of 30 mg/kg for 8 hr.; format: functional
Method in brief: (§5)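 Female Sprague-Dawley rats, 50-60 g, groups of 10, fasted overnight. Brewer's yeast (5% in 0.1 mL) injected subplantar. Compound given orally in 1% methylcellulose, 0.1 mL/10 g. Each group tested once, always 3 h after yeast. An animal counts as analgesic if vocalization needs ≥25 mmHg on the inflamed paw. Result is percent of animals analgesic.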

Rattus norvegicus [11] = experiment: Plasma drug level was measured in rat yeast induced hyperalgesia assay in presence of drug 6 or 7 at a dose of 30 mg/kg for 1 hr.; format: functional; method in brief: as §3
Mus musculus [12] = experiment: Inhibition of phenylbenzoquinone writhing in mice was tested at the dose of 30 mg/kg for 2 hr; format: functional; method in brief: as §2
Rattus norvegicus [13] = experiment: Vocalization threshold value was measured in rat yeast induced hyperalgesia assay at a dose of 30 mg/kg for 1 hr.; format: functional; method in brief: as §1
Rattus norvegicus [14] = experiment: Plasma drug level was measured in rat yeast induced hyperalgesia assay in presence of drug 6 or 7 at a dose of 30 mg/kg for 4 hr.; format: functional; method in brief: as §3
Mus musculus [15] = experiment: Inhibition of phenylbenzoquinone writhing in mice was tested at the dose of 30 mg/kg for 1 hr; format: functional; method in brief: as §2
Rattus norvegicus [16] = experiment: Analgesic activity was measured in rat yeast induced hyperalgesia assay at a dose of 30 mg/kg for 4 hr.; format: functional; method in brief: as §5
Rattus norvegicus [17] = experiment: as §4; format: functional; method in brief: as §1; remark: listed apart in the source
Rattus norvegicus [18] = experiment: Analgesic activity was measured in rat yeast induced hyperalgesia assay at a dose of 30 mg/kg for 1 hr.; format: functional; method in brief: as §5
Rattus norvegicus [19] = experiment: Vocalization threshold value was measured in rat yeast induced hyperalgesia assay at a dose of 30 mg/kg for 12 hr.; format: functional; method in brief: as §1
Rattus norvegicus [20] = experiment: (§6) Vocalization threshold value was measured in rat yeast induced hyperalgesia assay at a dose of 10 mg/kg for 8 hr.; format: functional
Rattus norvegicus [21] = experiment: Plasma drug level was measured in rat yeast induced hyperalgesia assay in presence of drug 6 or 7 at a dose of 30 mg/kg for 12 hr; format: functional; method in brief: as §3
Rattus norvegicus [22] = experiment: as §6; format: functional; method in brief: as §1; remark: listed apart in the source
Rattus norvegicus [23] = experiment: Analgesic activity was measured in rat yeast induced hyperalgesia assay at a dose of 30 mg/kg for 12 hr.; format: functional; method in brief: as §5
Rattus norvegicus [24] = experiment: (§7) Vocalization threshold value was measured in rat yeast induced hyperalgesia assay at a dose of 30 mg/kg for 24 hr.; format: functional; method in brief: as §1
Rattus norvegicus [25] = experiment: Plasma drug level was measured in rat yeast induced hyperalgesia assay in presence of indomethacin at a dose of 30 mg/kg for 12 hr.; format: functional; method in brief: as §3
Rattus norvegicus [26] = experiment: Analgesic activity was measured in rat yeast induced hyperalgesia assay at a dose of 30 mg/kg for 24 hr.; format: functional; method in brief: as §5
Rattus norvegicus [27] = experiment: Analgesic activity was measured in rat yeast induced hyperalgesia assay at a dose of 10 mg/kg for 6 hr.; format: functional; method in brief: as §5
Rattus norvegicus [28] = experiment: Vocalization threshold value was measured in rat yeast induced hyperalgesia assay at a dose of 10 mg/kg for 6 hr.; format: functional; method in brief: as §1
Rattus norvegicus [29] = experiment: as §7; format: functional; remark: listed apart in the source
Rattus norvegicus [30] = experiment: Analgesic activity was measured in rat yeast induced hyperalgesia assay at a dose of 10 mg/kg for 1 hr.; format: functional; method in brief: as §5
Rattus norvegicus [31] = experiment: Plasma drug level was measured in rat yeast induced hyperalgesia assay in presence of indomethacin at a dose of 30 mg/kg for 24 hr.; format: functional; method in brief: as §3
Rattus norvegicus [32] = experiment: Analgesic activity was measured in rat yeast induced hyperalgesia assay at a dose of 10 mg/kg for 8 hr.; format: functional; method in brief: as §5
Rattus norvegicus [33] = experiment: Analgesic activity was measured in rat yeast induced hyperalgesia assay at a dose of 10 mg/kg for 4 hr.; format: functional; method in brief: as §5
Rattus norvegicus [34] = experiment: Compound was tested for hyperalgesia activity in rats after perorally administered at 1 hr; details: po
Mus musculus [35] = experiment: Compound was tested for […] activity in mice after perorally administered at 1 hr; format: functional; details: po
Rattus norvegicus [36] = experiment: Vocalization threshold value was measured in rat yeast induced hyperalgesia assay at a dose of 10 mg/kg for 12 hr.; format: functional; method in brief: as §1
Rattus norvegicus [37] = experiment: Analgesic activity was measured in rat yeast induced hyperalgesia assay at a dose of 10 mg/kg for 12 hr.; format: functional; method in brief: as §5
Rattus norvegicus [38] = experiment: Plasma drug level was measured in rat yeast induced hyperalgesia assay in presence of indomethacin at a dose of 10 mg/kg for 24 hr.; format: functional; method in brief: as §3
Mus musculus [39] = experiment: Inhibition of phenylbenzoquinone writhing in mice was tested at the dose of 3 mg/kg for 1 hr; format: functional; method in brief: as §2
Rattus norvegicus [40] = experiment: (§8) Vocalization threshold value was measured in rat yeast induced hyperalgesia assay at a dose of 10 mg/kg for 4 hr.; format: functional; method in brief: as §1
Rattus norvegicus [41] = experiment: Vocalization threshold value was measured in rat yeast induced hyperalgesia assay at a dose of 10 mg/kg for 24 hr.; format: functional; method in brief: as §1
Mus musculus [42] = experiment: Inhibition of phenylbenzoquinone writhing in mice was tested at the dose of 3 mg/kg for 4 hr; format: functional; method in brief: as §2
Rattus norvegicus [43] = experiment: Plasma drug level was measured in rat yeast induced hyperalgesia assay in presence of indomethacin at a dose of 10 mg/kg for 4 hr.; format: functional; method in brief: as §3
Mus musculus [44] = experiment: Inhibition of phenylbenzoquinone writhing in mice was tested at the dose of 3 mg/kg for 2 hr; format: functional; method in brief: as §2
Rattus norvegicus [45] = experiment: Analgesic activity was measured in rat yeast induced hyperalgesia assay at a dose of 10 mg/kg for 24 hr.; format: functional; method in brief: as §5
Rattus norvegicus [46] = experiment: Plasma drug level was measured in rat yeast induced hyperalgesia assay in presence of indomethacin at a dose of 10 mg/kg for 8 hr.; format: functional; method in brief: as §3
Rattus norvegicus [47] = experiment: Plasma drug level was measured in rat yeast induced hyperalgesia assay in presence of indomethacin at a dose of 10 mg/kg for 1 hr.; format: functional; method in brief: as §3
Rattus norvegicus [48] = experiment: Plasma drug level was measured in rat yeast induced hyperalgesia assay in presence of indomethacin at a dose of 10 mg/kg for 12 hr.; format: functional; method in brief: as §3
Rattus norvegicus [49] = experiment: as §8; format: functional; remark: listed apart in the source

## COc1ccc2c(c1)c(/C=C/CC(=O)O)c(C)n2C(=O)c1ccc(Cl)cc1
Rattus norvegicus [1]
  Normal: 25.8 mmHg
Mus musculus [2]
  Writhes: 23
  inhibition in vivo at 30 mg/kg: 46%
Rattus norvegicus [3]
  Drug level: <1 µg/mL
Rattus norvegicus [4]
  Drug level: <1 µg/mL
Mus musculus [5]
  Writhes: 29.5
  inhibition in vivo at 30 mg/kg: 28%
Rattus norvegicus [6]
  Normal: 25.4 mmHg
Rattus norvegicus [7]
  Drug level: <1 µg/mL
Rattus norvegicus [8]
  Drug level: 10 µg/mL
Rattus norvegicus [9]
  Inflamed: 20.2 mmHg
  Normal: 23.4 mmHg
Rattus norvegicus [10]
  Analgesic: 30%
Rattus norvegicus [11]
  Drug level: 26 µg/mL
Mus musculus [12]
  Writhes: 28.6
  inhibition in vivo at 30 mg/kg: 32%
Rattus norvegicus [13]
  Inflamed: 14.2 mmHg
Rattus norvegicus [14]
  Drug level: 17 µg/mL
Mus musculus [15]
  Writhes: 34
  inhibition in vivo at 30 mg/kg: 19%
Rattus norvegicus [16]
  Analgesic: 30%
Rattus norvegicus [17]
  Inflamed: 21.6 mmHg
Rattus norvegicus [18]
  Analgesic: 10%

## COc1ccc2c(c1)c(/C=C/CCCC(=O)O)c(C)n2C(=O)c1ccc(Cl)cc1
Rattus norvegicus [1]
  Inflamed: 16.8 mmHg
  Normal: 24 mmHg
Mus musculus [2]
  Writhes: 7.2
  inhibition in vivo at 30 mg/kg: 65%
Rattus norvegicus [4]
  Drug level: 2.1 µg/mL
Rattus norvegicus [19]
  Inflamed: 25 mmHg
  Normal: 25.2 mmHg
Rattus norvegicus [6]
  Normal: 25.6 mmHg
Rattus norvegicus [20]
  Normal: 23.2 mmHg
Rattus norvegicus [7]
  Drug level: 2.2 µg/mL
Rattus norvegicus [21]
  Drug level: 1.1 µg/mL
Rattus norvegicus [8]
  Drug level: 6.1 µg/mL
Rattus norvegicus [22]
  Inflamed: 23.8 mmHg
Rattus norvegicus [23]
  Analgesic: 60%
Rattus norvegicus [24]
  Normal: 24.4 mmHg
Rattus norvegicus [9]
  Inflamed: 26 mmHg
  Normal: 24.8 mmHg
Rattus norvegicus [25]
  Drug level: 2.2 µg/mL
Rattus norvegicus [10]
  Analgesic: 100%
Rattus norvegicus [26]
  Analgesic: 0%
Rattus norvegicus [27]
  Analgesic: 40%
Mus musculus [12]
  Writhes: 15.3
  inhibition in vivo at 30 mg/kg: 26%
Rattus norvegicus [28]
  Inflamed: 21.6 mmHg
  Normal: 22 mmHg
Rattus norvegicus [29]
  Inflamed: 13 mmHg
Rattus norvegicus [30]
  Analgesic: 10%
Rattus norvegicus [31]
  Drug level: 1.6 µg/mL
Rattus norvegicus [13]
  Inflamed: 25.4 mmHg
  Normal: 23 mmHg
Rattus norvegicus [14]
  Drug level: 24.1 µg/mL
Mus musculus [15]
  Writhes: 16.4
  inhibition in vivo at 30 mg/kg: 20%
Rattus norvegicus [16]
  Analgesic: 60%
Rattus norvegicus [32]
  Analgesic: 40%
Rattus norvegicus [17]
  Inflamed: 27.6 mmHg
Rattus norvegicus [18]
  Analgesic: 60%

## COc1ccc2c(c1)c(CC(=O)O)c(C)n2C(=O)c1ccc(Cl)cc1 [INDOMETHACIN]
Rattus norvegicus [1]
  Inflamed: 30 mmHg
  Normal: 27.9 mmHg
Rattus norvegicus [33]
  Analgesic: 100%
Rattus norvegicus [34]
  ED50: 5 mg/kg
Rattus norvegicus [20]
  Normal: 28.4 mmHg
Mus musculus [35]
  ED50: 3 mg/kg
Rattus norvegicus [36]
  Inflamed: 15.6 mmHg
  Normal: 24.4 mmHg
Rattus norvegicus [37]
  Analgesic: 0%
Rattus norvegicus [38]
  Drug level: 3.3 µg/mL
Rattus norvegicus [22]
  Inflamed: 28.4 mmHg
Mus musculus [39]
  Writhes: 4.8
  inhibition in vivo at 3 mg/kg: 89%
Rattus norvegicus [40]
  Normal: 26.8 mmHg
Rattus norvegicus [41]
  Inflamed: 16 mmHg
  Normal: 22.4 mmHg
Mus musculus [42]
  Writhes: 32.9
  inhibition in vivo at 3 mg/kg: 28%
Rattus norvegicus [43]
  Drug level: 38 µg/mL
Mus musculus [44]
  Writhes: 38.3
  inhibition in vivo at 3 mg/kg: 16%
Rattus norvegicus [45]
  Analgesic: 0%
Rattus norvegicus [30]
  Analgesic: 70%
Rattus norvegicus [46]
  Drug level: 21 µg/mL
Rattus norvegicus [47]
  Drug level: 21 µg/mL
Rattus norvegicus [48]
  Drug level: 9.8 µg/mL
Rattus norvegicus [49]
  Inflamed: 32 mmHg
Rattus norvegicus [32]
  Analgesic: 40%
